From the RNAGym collection of RNA variant scans (doi:10.1126/science.aae0568)
Fewer inactive variants are shown than the library holds.

B1: tRNA (parent)
chain: GUUCCGUUGGCGUAAUGGUAACGCGUCUCCCUCCUAAGGAGAAGACUGCGGGUUCGAGUCCCGUACGGAACG

Variants of: B1
Assay: yeast fitness relative to wild type (ratio to wild type); higher = fitter; tRNA-Arg(CCU), competitive growth, 37 C, YPD
Procedure, shortened: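 Genotype frequency changes were the basis for Darwinian fitness relative to wild type. The frequencies came from 100-nucleotide paired-end sequencing of gene amplicons from the start population and each end population of pooled yeast strains with tRNA-Arg(CCU) gene variants at the native locus. Competition ran in YPD at 37°C for 24 hours in six replicates, genotypes needed ≥ 100 starting reads, and estimates < 0.5 were set to 0.5.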

| Variant | yeast fitness |
| --- | --- |
| G9A A15U A20G | 0.503 |
| U8C U59A A70G | 0.556 |
| U8G C49U G51A A65U | ≤ 0.5 |
| G9A A14C G25C G56A | 0.579 |
| U8G C24A U35G C46G U53C U54G | ≤ 0.5 |
| U8G U32C C34G G68A | 0.598 |
| U8G C61A | 0.562 |
| U8G G9U C30A | ≤ 0.5 |
| G9A A36C A45C | 0.602 |
| U8G U16A G18C C22G | ≤ 0.5 |
| G9A A14U C29G C34A | 0.55 |
| U8G A21U C29U G68C | ≤ 0.5 |
| U8G G51C C60A | ≤ 0.5 |
| U8G A57G C60A | ≤ 0.5 |
| U8C U28C | 0.834 |
| U8G A15U | ≤ 0.5 |
| U8G G51A A65C C66U | ≤ 0.5 |
| G9A A40G C66U | ≤ 0.5 |
| U8G G18C A37G A40G C55G C66A | ≤ 0.5 |
| U8G C33U A57C U64C A70G | 0.511 |
| G9A A15C G56A C61U | ≤ 0.5 |

| Variant | yeast fitness |
| --- | --- |
| U8G A21U C27G A57G | ≤ 0.5 |
| U8G A21G C29U C30A U32C | ≤ 0.5 |
| G9A A40G C60U | ≤ 0.5 |
| U8C G50C C55A C60A | ≤ 0.5 |
| G9A A21U C24U C29U C49U | ≤ 0.5 |
| U8G A21C C46U | 0.554 |
| U8G A45U | 0.648 |
| U8G C33A C49U C66G | ≤ 0.5 |
| U8G C33A C49U C66U | 0.609 |
| U8G G12A G50C G52C C55U | 0.618 |
| U8G G10A C60U | 0.585 |
| G9A A15U C22A G25A G48A | ≤ 0.5 |
| U8C G44A U53C C55A A70U | ≤ 0.5 |
| U8C U32A | 0.755 |
| G9A A43C A57C | 0.569 |
| U8G G38C G39C A40G G44A C46G G52A | ≤ 0.5 |
| U8G C31U C66U | ≤ 0.5 |
| U8C U53A U64C | ≤ 0.5 |
| G9A A15U A45U | 0.533 |
| G9A A42G C49A G58A | ≤ 0.5 |
| U8G G12A G38A A69U | ≤ 0.5 |

| Variant | yeast fitness |
| --- | --- |
| U8C U19C A57U | ≤ 0.5 |
| G9A A15C | 0.788 |
| U8G C22U G23A C24G A43U | ≤ 0.5 |
| G9A | 0.991 |
| U8G A14G C46U C55A C66U | ≤ 0.5 |
| G9A A21G C29G C34G A57U C62G | ≤ 0.5 |
| U8C U16C A70U | 0.577 |
| U8G U13G A37U G63C | ≤ 0.5 |
| U8C U13A G51A | 0.53 |
| U8C U16C A20U C30U G39C A45G A69C | ≤ 0.5 |
| G9A A21U A36G A40C U47C | ≤ 0.5 |
| G9A A36U | 0.677 |
| G9A A36G | 1.03 |
| U8G A36C A45U C49U | ≤ 0.5 |
| U8C G25C G38A G58A C60U | ≤ 0.5 |
| U8G A14G C33U | ≤ 0.5 |
| G9A A36C G48A G67A | ≤ 0.5 |
| U8C U19C C55U | ≤ 0.5 |
| U8C U19C C55G | ≤ 0.5 |
| G9A A15U G41A | ≤ 0.5 |
| G9A A36C G38A | ≤ 0.5 |

| Variant | yeast fitness |
| --- | --- |
| G9A A20G A42C G52C U54A | ≤ 0.5 |
| G9A A36G C46U | 0.683 |
| U8G G18C C22U C29U C46A C55G | 0.574 |
| U8G G68C | 0.583 |
| U8C U16A C33G G41C G56C G58A G63C A65U | ≤ 0.5 |
| U8C U16C C24U U47A C55U | ≤ 0.5 |
| U8C U32A U47A G56C | 0.944 |
| G9A A36U G39A U54A | ≤ 0.5 |
| U8G G23C A37G A70G | 0.631 |
| U8C G39C U47C U59C | ≤ 0.5 |
| U8C U26G | 0.959 |
| U8C U26C | 0.837 |
| U8G U13A | 0.56 |
| G9A A21C C46G C49G | ≤ 0.5 |
| U8C U19A A37G | 0.559 |
| U8G A14G G18A U47A C62G | ≤ 0.5 |
| U8G U26C | 0.592 |
| U8G U26A | 0.605 |
| U8G U26A G52A U54A C60A | ≤ 0.5 |
| U8C G52C | 0.639 |
| U8C U47C | 0.913 |
